From PubChem BioAssay
Active and inactive are the calls of the source.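 The calls were made as follows, unless noted: active = viability loss from added drug above about 55%, and viability with drug at most 40%, in both replicates (limit read from the data, passing the limit was not always enough); inconclusive = both conditions met in only one replicate; inactive = neither replicate meets both conditions.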

Experiments:
[1] = reducers of endogenous Her2 protein level, primary screen, SKBR3 breast tumor cells, AlphaScreen, ATP viability (AID 461;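 active = Her2 level under about 52% in both replicate screens, with viability over 70% of control, limit read from the data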;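 as to Her2 level: lower value means less Her2 protein in the cells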;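 as to viability: percent of carrier control wells set as 100% viability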); conditions: 18-24 h, measured here: SKBR3 viability, ATP luminescence, at 10 µM
[2] = biological target: Receptor tyrosine-protein kinase erbB-2 (Homo sapiens) (UniProt P04626); experiment: as above; conditions: 18-24 h, at 10 µM, stronger effect = lower value
Chain of Receptor tyrosine-protein kinase erbB-2 (Homo sapiens) (P04626 whole entry, looked up): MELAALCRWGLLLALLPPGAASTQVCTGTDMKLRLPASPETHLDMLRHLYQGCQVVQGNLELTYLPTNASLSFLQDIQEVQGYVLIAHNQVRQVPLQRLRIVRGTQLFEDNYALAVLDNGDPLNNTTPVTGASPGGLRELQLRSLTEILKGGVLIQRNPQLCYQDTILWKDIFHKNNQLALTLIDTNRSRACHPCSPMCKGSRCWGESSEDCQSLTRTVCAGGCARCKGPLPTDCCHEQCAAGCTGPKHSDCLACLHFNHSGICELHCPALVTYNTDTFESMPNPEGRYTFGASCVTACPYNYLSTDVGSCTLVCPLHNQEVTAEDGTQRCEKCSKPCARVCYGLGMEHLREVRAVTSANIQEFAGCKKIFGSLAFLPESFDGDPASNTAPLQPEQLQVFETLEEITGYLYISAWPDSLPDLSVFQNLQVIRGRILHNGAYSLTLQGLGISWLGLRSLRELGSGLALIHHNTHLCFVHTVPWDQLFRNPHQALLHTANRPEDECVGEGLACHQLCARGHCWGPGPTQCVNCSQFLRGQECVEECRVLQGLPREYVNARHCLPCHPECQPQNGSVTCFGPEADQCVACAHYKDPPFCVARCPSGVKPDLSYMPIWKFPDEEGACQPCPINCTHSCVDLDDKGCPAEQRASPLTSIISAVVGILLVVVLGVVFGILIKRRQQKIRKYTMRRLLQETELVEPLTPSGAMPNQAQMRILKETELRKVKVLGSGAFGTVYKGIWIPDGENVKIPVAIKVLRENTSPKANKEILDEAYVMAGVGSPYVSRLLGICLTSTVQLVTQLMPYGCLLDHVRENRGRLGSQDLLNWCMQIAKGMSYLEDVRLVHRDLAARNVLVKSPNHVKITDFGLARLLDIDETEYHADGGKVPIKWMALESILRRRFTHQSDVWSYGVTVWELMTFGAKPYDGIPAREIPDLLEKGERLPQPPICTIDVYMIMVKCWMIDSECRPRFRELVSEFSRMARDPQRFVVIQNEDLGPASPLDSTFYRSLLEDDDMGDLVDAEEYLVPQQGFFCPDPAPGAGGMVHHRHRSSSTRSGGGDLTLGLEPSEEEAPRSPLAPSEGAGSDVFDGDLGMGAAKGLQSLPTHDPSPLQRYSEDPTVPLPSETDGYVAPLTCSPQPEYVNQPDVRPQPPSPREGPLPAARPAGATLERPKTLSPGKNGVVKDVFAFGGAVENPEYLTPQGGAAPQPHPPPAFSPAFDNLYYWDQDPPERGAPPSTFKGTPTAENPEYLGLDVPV

[3] = SK-BR-3 cell growth inhibitors, pilot screen, 24 h, human (AID 572;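 active = viability at or below 10% of carrier control in both of two separate runs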;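 also: compound exposure lasted between 18 and 24 h rather than exactly 24 h; 100% = carrier-treated control wells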); conditions: SK-BR-3 viability, CellTiter-Glo luminescence, at 10 µM, stronger effect = lower value
[4] = HUVEC growth inhibition – cell-based, human, primary screen (AID 575;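 active = viability at or below 30% in both replicate assays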;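 also: 100% = median of untreated cell wells with 0.1% DMSO on each plate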); conditions: HUVEC proliferation, CellTiter-Glo luminescence, 72 h; at 10 µM; stronger effect = lower value
How it was run: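 Assay system: Primary human umbilical vein endothelial cells | Quantity: 1250 cells per well | Medium: Supplemented EBM, 2% fetal bovine serum | Detection: CellTiter-Glo luminescence measuring cellular ATP | Read-out: % viability vs DMSO wells | Plate: Collagen-coated 384-well format | Times: 72 h exposure, 37 °C, 5% CO2, 30 min RT equilibration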

[5] = growth inhibitors of H69AR lung tumor, primary screen, human, duplicate replicates (AID 580;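 active = viability at or under a set limit in both replicates, limit being median viability minus 3 SD, cut at about 48% in these data, passing the limit was not always enough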;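 also: 100% = mean luminescence of untreated wells and 0% = no signal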); conditions: H69AR lung tumor cells viability, ATP luminescence, 72 h; at 10 µM; stronger effect = lower value
[6] = reversal of MRP1-mediated doxorubicin resistance, pilot screen, H69AR cells, doxorubicin co-treatment (AID 601); conditions: CellTiter-Glo, 72 h, at 10 µM; for differential viability (reversal): stronger effect = higher value
[7] = 384-well plate pilot, post-Golgi transport modulator project, inhibition of yeast transport mutant growth (AID 636; in the data active = inhibition above about 31%); conditions: absorbance 615 nm, about 18 h, stronger effect = higher value
[8] = growth suppression of yeast trafficking mutant, preliminary HTS, modulators of trafficking downstream of Golgi apparatus project, 1536-format plate, OD 615 nm (AID 637; in the data active = inhibition above about 30%); conditions: yeast transport mutant growth, absorbance 615 nm, 18 h; stronger effect = higher value
[9] = H69AR cells + 2 uM doxorubicin, measured here: viability with 2 uM doxorubicin, stronger effect = lower value
[10] = H69AR cells, compound alone cytotoxicity

| Compound | viability [1] [%] | Her2 level [2] | viability [3] | viability [4] | viability [5] | differential viability (reversal) ([6]; H69AR cells + 2 uM doxorubicin) | viability [6, 9] [%] | viability [6, 10] [%] | inhibition [7] | inhibition [8] |
| --- | --- | --- | --- | --- | --- | --- | --- | --- | --- | --- |
| CC(C)(C)c1cc(C(=O)O)nn1-c1ccccc1 | 112 | 92% (inactive) | 112% (inactive) | 98.1% (inactive) | 92.2% (inactive) | 5.08% (inactive) | 87.1 | 92.2 | -4.47% (inactive) | -2.54% (inactive) |
| CCC(C(=O)OCC(=O)Nc1c(C)n(C)n(-c2ccccc2)c1=O)c1ccccc1 (stereo not given) | 109 | 83% (inactive) | 109% (inactive) | 117% (inactive) | 87.7% (inactive) | 6.61% (inactive) | 81.1 | 87.7 | -4.66% (inactive) | -4.76% (inactive) |
| CCOC(=O)C(NC(=O)OC(C)C)(Nc1nccs1)C(F)(F)F (stereo not given) | 89.5 | 96.5% (inactive) | 89.5% (inactive) | 103% (inactive) | 110% (inactive) | 12% (inactive) | 97.6 | 110 | -4.29% (inactive) | 4.44% (inactive) |
| CN(C(=O)c1ccccc1Cl)c1ccccc1 | 93.5 | 83.5% (inactive) | 93.5% (inactive) | 92.8% (inactive) | 106% (inactive) | 23.6% (inactive) | 82 | 106 | -8.63% (inactive) | 0.95% (inactive) |
| O=C(CN(C(=O)CCNC(=O)c1ccco1)c1ccccc1)NC1CCCC1 | 93 | 112% (inactive) | 93% (inactive) | 103% (inactive) | 93.5% (inactive) | -5.44% (inactive) | 98.9 | 93.5 | 2.53% (inactive) | 33.5% (active) |
| CC1=C(n2nnc3ccccc32)C(c2ccccc2)C(C#N)=C(N)O1 (stereo not given) | 72 | 73% (inactive) | 72% (inactive) | 82.8% (inactive) | 83.8% (inactive) | 1.96% (inactive) | 81.9 | 83.8 | -3.9% (inactive) | -4.1% (inactive) |
| CCN(c1ccc(OC)cc1)S(=O)(=O)c1ccc2c(c1)CCN2C(=O)CCC(=O)O | 115 | 97.5% (inactive) | 115% (inactive) | 88.9% (inactive) | 92.4% (inactive) | 2.4% (inactive) | 90 | 92.4 | -3.55% (inactive) | -2.06% (inactive) |
